Source: PubChem (several laboratories)
Sampled rows, rich in hits. Any-hit rate of the full collection: about 3.9%.
STAT1 blocker: inhibitors of IFN-gamma induced STAT1 signaling; 200,000 tested, 0.35% active; AID 920; NIH 3T3 STAT1-luciferase reporter, luminescence; inhibition, % at 5.5 µM;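 active = inhibition above a set limit, the mean inhibition across all tested compounds plus 3 SD, cut at about 34% in these data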;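 also: 0% = IFN-gamma with DMSO and 100% = IFN-gamma with 300 µM nifuroxazide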
STAT1 activator: activators of IFN-gamma induced STAT1 signaling; NIH 3T3 STAT1-luciferase reporter, luminescence; 100% = IFN-gamma alone, no compound; AID 932; 200,000 tested, 2.6% active; activation (% of control), % at 5.5 µM;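 active = activation above the screen-wide mean activation plus 3 SD, cut at about 130% in these data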;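 also: raw ratio to IFN-gamma control signal so 100% means no change and 0% no light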
STAT3 activator: activators of IL-6 induced STAT3 signaling; AID 871; 190,000 tested, 0.91% active; activation (% of control), % at 5.6 µM; U3A cells, IL-6 STAT3-luciferase reporter, luminescence; 100% = signal with IL-6 EC80 alone;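 active = activation above the screen-wide mean of compound activation plus 3 SD, cut at about 130% in these data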;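 also: 0% = background luminescence of wells with medium and substrate only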
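Test system: STAT3-luciferase reporter U3A cells; Detection: reporter luminescence signal; Times: 1 h compound pre-exposure, 6 h IL-6 stimulation, 37 °C; Benchmarks: IL-6-only high control; Also added: IL-6 stimulus at 33 ng/mL final.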
NF-kB neuron act: compounds increasing NF-kB expression in human neuronal cells. AID 1239. fold change at 12.5 µM. NF-kB reporter expression; stronger effect = higher value. 190,000 tested, 1.6% active; in the data active = fold change above about 3.3
APP 5'UTR act: APP 5'UTR luciferase reporter activation; SH-SY5Y APP 5'UTR luciferase reporter, luminescence; zero percent = DMSO vehicle wells; activation, % at 2 µM; AID 1276; 190,000 tested, 1% active;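 active = activation above a set limit, based on mean plus 3 SD of controls, cut at about 140% in these data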
Pf gametocyte: inhibitors of late stage P. falciparum gametocyte viability; P. falciparum stage V gametocytes, ATP luminescence, 24 h; inhibition, % at 10.9 µM; 150,000 tested, 0.065% active; AID 743093;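 active = inhibition above the mean plus 3 SD of compounds within the control limits, set per campaign, cut at about 38% in these data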;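 also: 0% = DMSO wells and 100% = medium only without gametocytes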
* = called active by the depositor; / = no result shown.

SMILES	STAT1 blocker	STAT1 activator	STAT3 activator	NF-kB neuron act	APP 5'UTR act	Pf gametocyte
CCOC(=O)c1c(C)nc2sc3c(=O)n(-c4ccc(C(C)=O)cc4)cnc3c2c1-c1ccc(OC)cc1	4	97	101	0.57	7	/
CCN(CC)c1ccc(C(=O)NN)cc1	-4	102	111	1.1	-18	11
CC(=O)c1cnc2c(-c3ccccc3)cnn2c1C	-23	121	85	1.3	13	/
c1ccc2c(c1)[nH]c1c(N3CCSCC3)ncnc12	38*	66	113	0.33	20	-12
O=C(CSc1ncc(-c2ccc(F)cc2)n1Cc1ccco1)Nc1ccc2c(c1)OCO2	-41	138*	97	1.6	62	-8
O=C(COC(=O)CNC(=O)C1CCCCC1)Nc1ccccc1Cl	/	/	/	/	/	3
Cc1ccc(C2=Nc3ccccc3N=C(C(Cl)Cl)C2)cc1	9	91	84	4*	109	/
COc1ccc(-c2oc(=O)c3cc(OC)c(OC)cc3c2C#C[C@]2(O)CC[C@H]3[C@@H]4CCc5cc(OC)ccc5[C@H]4CC[C@@]32C)cc1	/	/	/	/	/	13
CCCC(=O)NC(=S)Nc1ccc(S(=O)(=O)N2CCc3ccccc32)cc1	/	/	/	/	/	-9
COc1ccc(C(=O)Nc2scc(-c3ccc(Cl)cc3Cl)c2C(N)=O)cc1	-53	148*	96	1.1	80	-26
Brc1ccccc1CN1CCN(Cc2c[nH]c3ccccc23)CC1	/	/	/	/	/	14
COC(=O)c1ccc(CSC2=NCCS2)cc1	-34	130*	110	1.9	61	9
Cc1cc(C)n2nc3ccccc3c2n1	-3	102	120	1.5	-9	/
Cc1cccc(/C=N/Nc2nncc3ccccc23)c1	52*	51	32	1.1	208*	-3
O=C(/C=C/c1nc2ccccc2s1)N1CCCCCC1	-35	132*	93	2.6	118	15
C/C(=N\O)c1ccc(N2C(=O)C3CC=C(Cl)CC3C2=O)cc1 (stereo not given)	-43	139*	91	2.1	144*	-11
CC(=O)/C(=C/c1ccccc1)C(=O)Nc1ccccc1C	12	87	92	1.1	6	-18
NNc1ccc(Cl)nn1	/	/	/	/	/	8
O=[N+]([O-])c1ccccc1N/N=C/c1c[nH]c2ccccc12	-57	151*	203*	4.2*	173*	2
COc1ccc(C(=O)Nc2nc(C)c(C)s2)cc1OC	-43	139*	100	1.9	104	-32
Oc1c(Br)cc(Br)cc1C=Nc1ccc2[nH]ncc2c1	/	/	/	/	/	12
CN(C)S(=O)(=O)c1cccc(NC(=O)c2cncc(Br)c2)c1	7	93	106	0.83	20	0
CCn1nnnc1SCC(=O)Nc1ccc2c(c1)OCCO2	-39	139*	116	2.4	45	/
C#CC(=O)N(c1cccc(OC)c1)C(C(=O)NC1CCCC1)c1cccs1 (stereo not given)	43*	61	14	0.14	-19	/
N#CCCC(CCC#N)C1=NCCc2ccccc21	/	/	/	/	/	12
SMILES	STAT1 blocker	STAT1 activator	STAT3 activator	NF-kB neuron act	APP 5'UTR act	Pf gametocyte
Cc1cc(/C=N/NC(=O)c2cccc(N(C)C)c2)c(C)n1-c1cc(C(=O)O)cc(C(=O)O)c1	-16	113	105	1.4	4	/
Cc1nc2cc(NC(=O)Nc3ccc(N4CCOCC4)cc3)ccc2n1C	-3	103	91	0.94	8	/
COc1cccc(-c2csc(NC3OC(=O)c4c3ccc(OC)c4OC)n2)c1 (stereo not given)	/	/	/	/	/	12
Cc1ccc(C(=O)N/N=C2\CCCc3ccccc32)c(C)c1	-34	129*	105	2.1	92	7
O=C(CCl)Nc1ccccc1C(=O)Nc1ccc2c(c1)OCO2	/	/	/	/	/	9
CCN(CC)C(=O)COc1ccc(-c2ccccc2)cc1	-35	132*	93	2	33	/
Cc1ccc(-c2nnc(CCC(=O)NCC3C4CC5CC(C4)CC3C5)o2)s1 (stereo not given)	-54	147*	112	2.7	45	30
CCC(C)(C)C1CCc2[nH]nc(C(=O)NC(C)C)c2C1 (stereo not given)	/	/	/	/	/	-33
O=C(O)c1ccccc1Nc1ccc([N+](=O)[O-])cc1	-44	139*	110	2.3	3	-11
Oc1c(CN2CCOCC2)cc(COCc2ccccc2)c2cccnc12	-21	119	96	4.2*	-92	-16
O=C(Nc1ccc(NC(=O)c2ccccn2)cc1)C(=O)Nc1ccc2c(c1)OCCO2	-15	116	93	0.95	-2	12
C[C@@H]1CCC(=O)N(CC[C@H](Oc2ccccc2)c2ccccc2)CC1	/	/	/	/	/	-5
CCOCCN1CCN(C2c3ccccc3CSc3ccccc32)CC1 (stereo not given)	/	/	/	/	/	-16
CCOC(=O)C(=CNc1cc(C(F)(F)F)ccc1N1CCOCC1)C(=O)OCC	/	/	/	/	/	8
O=C(CN1CCN(c2ccc(C(F)(F)F)cn2)CC1)NCc1ccc2c(c1)OCO2	/	/	/	/	/	9
C(=N\NC1=Nc2cccc3cccc1c23)/c1cccnc1	-54	150*	131	1	74	7
COc1ccc(/C=N/Nc2ccc([N+](=O)[O-])cc2S(=O)(=O)N2CCN(C)CC2)cc1	-8	107	102	5.5*	/	-22
Cc1nnc(SCc2cccc([N+](=O)[O-])c2)[nH]c1=O	-3	102	103	1	-12	7
Brc1c(CSc2nc3ccccc3o2)nc2ncccn12	-37	134*	102	2.5	37	/
Cc1cccc(/C(N)=N/OC(=O)c2ccco2)c1	-11	110	82	6.4*	163*	/
CCN(CC)CCCN(C(=O)c1ccc(OC)cc1)c1nc(-c2ccc(OC)cc2)cs1	/	/	/	/	/	-21
Oc1ccc(F)cc1-c1cc(-c2ccc3c(c2)OCCO3)n[nH]1	-11	110	98	11*	197*	/
Fc1ccc(OCc2nc3ccccc3s2)cc1	-42	136*	101	5.2*	269*	-18
CC(=O)c1sc(-c2ccc(Cl)cc2)nc1C	-39	133*	92	1.4	36	-24
CC(=O)Nc1cccc(NC(=O)c2oc3ccccc3c2C)c1	-44	142*	104	2.3	68	/
C/C(=C\C(=O)c1cccnc1)Nc1ccc(O)cc1	-14	113	97	0.68	/	-7
N#CC(c1ccc(Cl)cc1)c1ccc2c(C(F)(F)F)cc(C(F)(F)F)nc2n1 (stereo not given)	75*	31	29	1.3	4	/
Cc1cccc(OCCSc2nc3ccccc3n2CC(=O)O)c1	/	/	/	/	/	4
O=C(Nc1ccc2c(c1)CCC2)c1cccc(OC(F)F)c1	/	/	/	/	/	20
